# Lmaj promast = inhibitors of Leishmania major promastigote growth. Leishmania major promastigotes, resazurin fluorescence viability. inhibition, % at 10 µM. hit rate 9% among 200,000; in the data active = inhibition above about 50%;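 note: promastigotes grown with compound for 44 hours at 28 °C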
# S1P4 antag = antagonists of human S1P4 receptor. S1P4-expressing cells, antagonist mode, reporter read-out. inhibition, % at 4.98 µM. hit rate 0.26% among 220,000. AID 1510; in the data active = inhibition above about 29%;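 note: 0% = wells stimulated with agonist and 100% = vehicle wells without agonist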
# Target sequence (O95977 whole entry, looked up): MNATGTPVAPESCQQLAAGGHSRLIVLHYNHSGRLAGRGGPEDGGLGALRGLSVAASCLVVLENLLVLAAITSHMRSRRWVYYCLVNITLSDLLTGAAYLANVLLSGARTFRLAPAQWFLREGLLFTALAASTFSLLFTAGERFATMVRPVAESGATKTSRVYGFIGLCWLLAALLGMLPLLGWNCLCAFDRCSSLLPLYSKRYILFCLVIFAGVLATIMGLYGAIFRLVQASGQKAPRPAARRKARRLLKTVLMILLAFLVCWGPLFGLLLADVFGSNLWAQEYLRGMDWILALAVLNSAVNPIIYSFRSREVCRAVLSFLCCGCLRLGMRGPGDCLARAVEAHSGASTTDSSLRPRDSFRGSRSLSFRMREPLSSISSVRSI
# S1P4 ag = activates the human S1P4 receptor. O95977. S1P4-expressing cell line, agonist reporter assay. activation, % at 4.98 µM. hit rate 0.35% among 220,000. AID 1509; in the data active = activation above about 11%;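 note: 0% = DMSO vehicle and 100% = reference agonist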
# S1P3 antagonist = S1P3 (human) receptor antagonism | Q99500 | inhibition, % at 4.98 µM | AID 485 | hit rate 0.27% among 170,000 | CHO S1P3 NFAT-BLA reporter, FRET fluorescence, antagonist mode;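 active = inhibition above the plate cutoff, the mean inhibition of test wells on that plate plus 3 SD, cut at about 28% in these data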;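 note: cells challenged with S1P at its EC80 of 0.8 µM; blue over green emission ratio from cleaved BLA substrate after 4 h stimulation; 0% = S1P-stimulated wells and 100% = unstimulated DMSO-only wells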
# Mdm2 ligase inh = inhibitors of human Mdm2 E3 ubiquitin ligase. cell-based MDM2 ubiquitination luciferase reporter, 2 h; 0 = plate control, 100 = twice control, blank-subtracted. signal enhancement, % at 5 µM. hit rate 0.11% among 210,000. AID 1230;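 active = signal enhancement of 30% or more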;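 note: luminescence tracks abundance of the self-degrading MDM2-luciferase fusion protein; higher signal means inhibition of MDM2 E3 ligase activity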
#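 Material: Stable MDM2–luciferase fusion reporter cells | Amount: 2000 cells seeded into each well | Dosing: One concentration, 5 µM, with 0.2% DMSO | Incubation: 4 h cell settling then 2 h compound exposure, 37 °C | Measured by: Luciferase luminescence | Read-out basis: % enhancement relative to plate controls after blank subtraction | Benchmarks: Control and blank well means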
# An asterisk follows results filed as active; . = not tested or not shown. Shown is part of a subset that was picked to be rich in hits.
SMILES,Lmaj promast,S1P4 antag,S1P4 ag,S1P3 antagonist,Mdm2 ligase inh
CCn1c2ccccc2c2cc(CNCc3ccc(OC)cc3OC)ccc21,81*,1,8,-2,-8
COc1ccccc1N1CCN(C2CCN(S(=O)(=O)c3ccc4ccccc4c3)CC2)CC1,55*,-7,1,.,1
OCC1(Cc2ccccc2)CCCN(Cc2cnn(-c3ccccc3)c2)C1 (stereo unspecified),89*,-9,1,-1,3
CCOc1ccccc1C(=O)N1CCN(C(c2ccccc2)c2ccccc2)CC1,95*,-5,0,.,-29
Brc1cccc(-c2nnc3sc(CNCc4ccco4)cn23)c1,4,12,-2,-36,-6
O=C(Cc1ccccc1[N+](=O)[O-])NCCSCc1c(F)cccc1Cl,-6,-3,-1,.,-8
CCNc1nc(SCCOc2ccc(Br)cc2)nc(N(C)C)n1,58*,-4,0,10,8
CC(C)(C)C(=O)/C(C#N)=C/c1cccs1,.,13,0,-8,-5
O=C(NCC1CCCN(Cc2cccc(C(F)(F)F)c2)C1)c1ccc(F)cc1 (stereo unspecified),80*,-7,1,-17,8
FC(F)(F)c1cccc(N2CCN(CC3CC4C=CC3C4)CC2)c1 (stereo unspecified),82*,-16,-1,.,-2
CCN1CCN(c2nc(-c3ccccc3)nc3ccccc23)CC1,16,-19,-1,-5,1
Fc1ccc(Cn2cnc3ccccc32)cc1,16,-15,6,.,-19
Cc1nn2c(nc(N3CCCCC3)c3ccccc32)c1C=O,53*,-28,-1,1,-10
CC1CCC2C(=O)N(c3ccccc3OC(=O)c3ccccc3F)C(=O)C2C1 (stereo unspecified),-2,2,0,-23,-21
O=C(COc1ccccc1)N1CCN(S(=O)(=O)c2cccc([N+](=O)[O-])c2)CC1,-1,5,-1,-8,-14
CCC(=O)NC(c1ccco1)c1cc(Cl)c2cccnc2c1O (stereo unspecified),15,15,1,-15,-10
Cc1ccc(C)c(OCCOCCN2CCOCC2)c1,92*,-18,0,24,-14
COc1ccc(C2CC(c3ccccc3Cl)Nc3ncnn32)cc1OC (stereo unspecified),76*,-10,-2,0,-10
COC(=O)c1cc(NS(=O)(=O)c2ccc(C(C)C)cc2)ccc1N1CCOCC1,.,2,-1,-1,-11
CCOC(=O)c1cc(C#N)c(C)nc1N(CC)CC,.,-3,0,11,-9
COc1cccc(C2C(C#N)=C(N)OC3=C2C(=O)CC(c2ccco2)C3)c1OCc1ccc(F)cc1 (stereo unspecified),76*,-9,1,-27,-15
O=C1N(CCCCN2C(=O)C3(OCCO3)c3ccccc32)c2ccccc2C12OCCO2,59*,-3,1,15,0
c1ccc(Cc2noc(CN3CCN(C4CCc5ccccc5C4)CC3)n2)cc1 (stereo unspecified),87*,-11,1,-11,-10
O=C(Nc1cccc(NC(=O)c2sc3ccccc3c2Cl)c1)c1ccco1,81*,-39,2,-15,-10
Cc1cc(C)c2nc(C)cc(Nc3ccc(C(=O)N(C)C)cc3)c2c1,.,6,0,-4,-19
SMILES,Lmaj promast,S1P4 antag,S1P4 ag,S1P3 antagonist,Mdm2 ligase inh
Cc1onc(-c2ccc(Cl)cc2)c1-c1ccnc(SCC(=O)Nc2cc(Cl)cc(Cl)c2)n1,.,-6,0,6,-12
COc1ccc(CCN(C(=O)c2cccc(F)c2)C2CC(=O)N(c3ccc(OC)cc3)C2=O)cc1 (stereo unspecified),72*,-6,1,.,-6
COc1ccc2[nH]cc(C(=O)CN3CCCC(C)C3)c2c1 (stereo unspecified),-4,8,0,-16,2
Cc1ccc(NC(=O)CN(C)C(=O)CSc2nnc(C(F)(F)F)n2C)cc1,-9,-6,-1,-1,4
CCCCNCCCOc1cccc(Cl)c1Cl,100*,7,0,.,-5
CN(C)S(=O)(=O)c1cccc(NC(=O)COC(=O)c2cccn2C)c1,-3,-8,0,-9,6
COC(=O)c1cc(CNC(=O)c2cccc(Cl)c2Cl)ccc1OC,53*,-16,0,-1,-4
Cc1ccc(C(C)C)cc1OCC(=O)N/N=C/c1ccc2c(c1)OCCO2,90*,-31,-1,-10,-10

# Screens deposited in PubChem BioAssay by several laboratories.
